Compound activity as filed in PubChem BioAssay.
Shown are actives, neighbours in structure and some others; about 2.7% of the full set was active somewhere.
ASAP1 inh – ASAP1 ArfGAP inhibition; ASAP1-stimulated ARF1 GTP hydrolysis, GDP FP detection; 0.19% of 360,000 active; Q9ULH1; inhibition, % at 16.5 µM; in the data active = inhibition above about 25%;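 note: 0% = vehicle with enzyme and substrate and 100% = no enzyme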
PAFAH2 FP inh – inhibitors of human PAFAH2. Q99487. AID 492956. recombinant PAFAH2, FP-rhodamine activity probe, fluorescence polarization. 0.99% of 340,000 active. inhibition, % at 3.39 µM;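 active = inhibition above the mean over all tested compounds plus 3 SD, cut at about 30% in these data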;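 note: inhibitors block probe labeling of enzyme so polarization drops; 0% = enzyme with DMSO and 100% = wells lacking PAFAH2 protein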
PAFAH1B2 inh – inhibitors of human PAFAH1B2; P68402; recombinant PAFAH1B2, FP-rhodamine activity probe, fluorescence polarization; inhibition, % at 3.39 µM; 1.2% of 340,000 active; AID 492953;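 active = inhibition above the mean of all tested compounds plus 3 SD, cut at about 24% in these data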;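 note: 0% = enzyme with DMSO and 100% = wells lacking PAFAH1B2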
Target sequence (P68402 whole entry, looked up): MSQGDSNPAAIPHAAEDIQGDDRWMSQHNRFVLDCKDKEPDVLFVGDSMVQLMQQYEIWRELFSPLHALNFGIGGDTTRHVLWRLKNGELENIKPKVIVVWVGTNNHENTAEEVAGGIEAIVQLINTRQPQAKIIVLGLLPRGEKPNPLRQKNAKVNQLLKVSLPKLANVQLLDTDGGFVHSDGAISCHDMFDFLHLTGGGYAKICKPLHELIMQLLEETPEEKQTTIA
pPAFAH FP inh – pPAFAH (human) enzyme inhibition; AID 463082; inhibition, % at 3.39 µM; 1.5% of 330,000 active; recombinant pPAFAH, FP-rhodamine probe fluorescence polarization; Q13093;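 active = inhibition above the mean inhibition across the screen plus 3 SD, cut at about 25% in these data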;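 note: inhibitors block binding of the rhodamine activity-based probe so polarization drops; 0% = enzyme with DMSO and 100% = wells lacking pPAFAH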
PAFAH1B3 inh – inhibitors of human PAFAH1B3; AID 492972; recombinant PAFAH1B3, FP-rhodamine probe, fluorescence polarization; Q15102; 0.28% of 340,000 active; inhibition, % at 3.39 µM;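 active = inhibition above the screen-wide average of all tested compounds plus 3 SD, cut at about 25% in these data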;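 note: 0% = enzyme with DMSO only and 100% = wells lacking PAFAH1B3 protein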
ARFGAP1 inh – inhibitors of rat ARFGAP1. AID 651572. Q62848. inhibition, % at 16.5 µM. Arfgap1-stimulated ARF1 GTP hydrolysis, GDP FP detection. 0.26% of 360,000 active;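 active = inhibition above a per-plate limit, mean inhibition of low control wells plus 3 SD, cut at about 25% in these data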;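 note: 0% = DMSO wells with enzyme and 100% = wells lacking Arfgap1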
Target sequence (Q62848 1-136 limits assumed): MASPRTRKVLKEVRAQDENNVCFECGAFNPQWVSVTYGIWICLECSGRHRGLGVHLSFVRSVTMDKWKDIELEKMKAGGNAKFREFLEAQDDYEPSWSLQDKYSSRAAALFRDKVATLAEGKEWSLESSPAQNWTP
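System: truncated rat Arfgap1 GAP domain / Benchmarks: high control wells lacking Arfgap1, low control full reaction with DMSO / Times: compound-enzyme preincubation 20 min, reaction 120 min, detection 60 min, 25 °C / Repeats: one replicate per compound / Also added: human ARF1(Δ1-17)-GTP substrate / Measured by: Tracer-displacement fluorescence polarization with EDTA stop, 620/688 nm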
PAFAH2 confirm – confirmation of human PAFAH2 inhibitors. shares compounds with PAFAH2 FP inh. recombinant PAFAH2, FP-rhodamine activity probe, fluorescence polarization. inhibition, % at 3.39 µM. 65% of 2,300 active;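 active = mean inhibition over three repeats above a set limit taken from the earlier primary screen, cut at about 30% in these data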;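 note: inhibitor blocks binding of rhodamine activity probe so polarization falls; 0% = enzyme with DMSO and 100% = wells lacking PAFAH2 protein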
The depositor's hits bear a star.

O=C(COC(=O)c1cc(S(=O)(=O)N2CCOCC2)ccc1O)Nc1cc(S(=O)(=O)N2CCCC2)ccc1Cl was read as ASAP1 inh -8.3, PAFAH2 FP inh 77.1*, PAFAH1B2 inh 7.7, pPAFAH FP inh -2.4, PAFAH1B3 inh 8.2, ARFGAP1 inh 8.4 and PAFAH2 confirm 75.5*.
Screening COc1cc(/C=C/C(=O)OCC(=O)NCc2ccco2)ccc1O returned ASAP1 inh -6.0, PAFAH2 FP inh 65.9*, PAFAH1B2 inh 4.1, pPAFAH FP inh 6.2, PAFAH1B3 inh 4.0, ARFGAP1 inh 1.0 and PAFAH2 confirm 45.5*.
For CN(C)CCN1CCN(C(c2ccnc3ccccc23)c2nnnn2-c2ccc3c(c2)OCCO3)CC1 (stereo not drawn) the results were ASAP1 inh -13.1 and ARFGAP1 inh 4.5.
`COCc1[nH]nc2c1C(c1cccc(C(F)(F)F)c1)N(c1ccc(OC)cc1)C2=O` (stereo not drawn) gave ASAP1 inh -5.2 and ARFGAP1 inh 0.2.
CC(=O)c1ccccc1NC(=O)COC(=O)/C=C/c1ccc(C)o1 was read as ASAP1 inh 4.6, PAFAH2 FP inh 31.4*, PAFAH1B2 inh 2.1, pPAFAH FP inh 6.2, PAFAH1B3 inh 1.0, ARFGAP1 inh 3.3 and PAFAH2 confirm 24.4.
Screening Cc1c(C(c2ccc(Br)cc2)c2c(C)n(C)n(-c3ccccc3)c2=O)c(=O)n(-c2ccccc2)n1C returned ASAP1 inh 2.2, PAFAH2 FP inh 36.8*, PAFAH1B2 inh 4.5, pPAFAH FP inh 2.1, PAFAH1B3 inh 5.1, ARFGAP1 inh -6.0 and PAFAH2 confirm 25.6.
COc1cc(/C=C2\C(=O)ON=C2c2ccccc2)cc(Cl)c1O was read as ASAP1 inh -7.1, PAFAH2 FP inh 32.9*, PAFAH1B2 inh 0.3, pPAFAH FP inh 2.0, PAFAH1B3 inh -8.3, ARFGAP1 inh -2.7 and PAFAH2 confirm 46.9*.
Screening O=C(COC(=O)/C=C/c1cccs1)Nc1ccccc1Cl returned ASAP1 inh 6.2, PAFAH2 FP inh 57.9*, PAFAH1B2 inh -4.6, pPAFAH FP inh 4.6, PAFAH1B3 inh 4.9, ARFGAP1 inh 4.3 and PAFAH2 confirm 36.5*.
For CN(C)S(=O)(=O)c1ccc(Cl)c(NC(=O)COC(=O)/C=C/c2ccc(S(=O)(=O)N3CCOCC3)cc2)c1 the results were ASAP1 inh 5.5, PAFAH2 FP inh 31.3*, PAFAH1B2 inh -1.1, pPAFAH FP inh -1.1, PAFAH1B3 inh 5.2, ARFGAP1 inh -3.5 and PAFAH2 confirm 26.0.
For O=C(COC(=O)c1ccc2c(c1)OCO2)Nc1ccccc1 the results were ASAP1 inh 5.7, PAFAH2 FP inh 84.2*, PAFAH1B2 inh 0.7, pPAFAH FP inh 15.4, PAFAH1B3 inh 3.5, ARFGAP1 inh 2.3 and PAFAH2 confirm 81.4*.
Screening Cn1cnnc1Sc1ccc(C(=O)OCC(=O)Nc2ccccc2)cc1[N+](=O)[O-] returned ASAP1 inh -6.9, PAFAH2 FP inh 59.2*, PAFAH1B2 inh 0.1, pPAFAH FP inh 7.2, PAFAH1B3 inh 0.0, ARFGAP1 inh -4.6 and PAFAH2 confirm 41.0*.
`CCOc1ccc(CN(C)C(=O)CNC(=O)c2sc3ccccc3c2Cl)cc1` gave ASAP1 inh 1.2, PAFAH2 FP inh 7.4, PAFAH1B2 inh 4.8, pPAFAH FP inh -1.4, PAFAH1B3 inh 4.2 and ARFGAP1 inh -2.6.
`O=C(COC(=O)c1ccco1)NC1CCCc2ccccc21` (stereo not drawn) gave ASAP1 inh 7.9, PAFAH2 FP inh 39.3*, PAFAH1B2 inh 1.1, pPAFAH FP inh -2.2, PAFAH1B3 inh 9.9, ARFGAP1 inh 3.4 and PAFAH2 confirm 15.0.
CC(C)(C)S(=O)N1C[C@@H]2CC(=O)C=C2[C@H]1CCO (stereo partly drawn) was read as ASAP1 inh -2.5 and ARFGAP1 inh 2.6.
`CCC(C)(C)C1CCc2c(sc(NC(=O)c3ccoc3C)c2C(N)=O)C1` (stereo not drawn) gave ASAP1 inh -2.3, PAFAH2 FP inh 13.6, PAFAH1B2 inh 1.2, pPAFAH FP inh 3.5, PAFAH1B3 inh 2.3 and ARFGAP1 inh -2.5.
